# This is a sample that favours compounds with a hit; in the whole collection about 2% have one here.
# H9c2 TAG inh: triacylglycerol accumulation inhibition; H9c2 cells, Nile Red lipid (TAG) fluorescence; cells loaded with 200 µM oleic acid; 230,000 tested, 0.66% active; inhibition, % at 12.5 µM; AID 651582;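 active = pattern-corrected inhibition of lipid staining of at least 50% with the nuclear-stain viability signal not falling by more than 50%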
# Arrestin-AP2 inh: blocks beta-arrestin peptide binding to AP2 adaptin; FITC-arrestin peptide / GST-AP2 beads, flow cytometry; AP2 beta2 appendage carries R879A mutation; inhibition, % at 10 µM; 340,000 tested, 0.31% active;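 active = inhibition above a set limit, near 3 SD of compounds lacking own fluorescence, cut at about 54% in these data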
#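 System: GST-tagged AP2 beta2-adaptin appendage (R879A) on 4 µm glutathione beads / Reagent: FITC-arrestin peptide, 50 nM / Detection: HyperCyt-sampled flow cytometry, FL1 channel, ex 488/em 535 nm / Timing: 12 min plus 1 h, RT / Buffer or medium: PBS plus Tween 20 (0.05%) and BSA (0.1%)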
# GRK2 inh: blocks RNA aptamer binding to human GRK2 | bead flow cytometry, FAM-aptamer displacement from GRK2 | inhibition of aptamer binding, % at 10 µM | 330,000 tested, 0.59% active;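 active = inhibition of aptamer binding above 40%, roughly 3 SD of noise, on plates passing a quality check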;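 note: median bead fluorescence of bound FAM aptamer so fluorescent compounds give negative values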
# NTR1 ag: NTR1 (human) agonism; NTR1-U2OS beta-arrestin-GFP spot imaging, agonist mode; activation, % at 20 µM; 330,000 tested, 0.17% active;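 active = activation at or above 40% of the spot to cytoplasm intensity ratio, with at least 20 cells analyzed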
# Target sequence (P30989 whole entry, looked up): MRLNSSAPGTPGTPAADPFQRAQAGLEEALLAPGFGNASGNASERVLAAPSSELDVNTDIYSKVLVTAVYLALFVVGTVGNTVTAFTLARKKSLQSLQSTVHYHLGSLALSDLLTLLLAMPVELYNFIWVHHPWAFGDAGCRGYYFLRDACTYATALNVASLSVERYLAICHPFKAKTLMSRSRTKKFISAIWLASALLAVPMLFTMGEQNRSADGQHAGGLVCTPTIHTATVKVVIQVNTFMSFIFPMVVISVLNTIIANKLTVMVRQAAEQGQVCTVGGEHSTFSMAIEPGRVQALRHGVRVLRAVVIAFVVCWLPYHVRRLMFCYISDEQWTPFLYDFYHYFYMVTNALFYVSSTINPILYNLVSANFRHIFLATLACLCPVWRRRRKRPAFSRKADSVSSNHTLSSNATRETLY
# B2AR ag: agonists of human beta-2 adrenergic receptor inducing internalization; P07550; Am2.2-beta2AR cells, FAP receptor internalization, flow cytometry; response, % (no concentration beside the values); 340,000 tested, 0.43% active;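 active = response above a set limit, near 3 SD of response in nonfluorescent compounds, cut at about 42% in these data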
# Hep lipid drop: hepatic lipid droplet formation modulation; AML12 mouse hepatocytes, oleate lipid droplets, BODIPY imaging; 240,000 tested, 0.4% active; inhibition, % at 6.5 µM;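 active = lipid droplet intensity inhibited by at least 50%, with more than 500 cells counted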
#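 material = mouse AML12 hepatocyte cell line, fixed after treatment | also added = 100 µM oleic acid challenge | doses = compound at 6.5 µM only | schedule = overnight exposure | technique = Image-based BODIPY and DAPI two-channel analysis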
# GRK2 CP1: confirmation of human GRK2 inhibitors displacing RNA aptamer; 2,000 tested, 4% active; shares compounds with GRK2 inh; bead-bound GRK2, FAM-aptamer displacement, flow cytometry; aptamer displacement, % at 10 µM; AID 504451;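 active = aptamer displacement above 40%, near three times the noise of non-fluorescent compounds, on plates passing quality checks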;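 note: negative values mostly reflect intrinsic compound fluorescence rather than true enhancement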
# Aptamer quench 1: fluorescent aptamer quenching in GRK2 counter-screen dose response. Fluorescent RNA aptamer beads, flow cytometry; hits give high values. AID 504521. shares compounds with GRK2 inh. fluorescence change (kMESF span), kMESF (test concentration not listed). 110 tested, under 10 active;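 active = compounds whose bead fluorescence drops by more than 37 kMESF across the dose range, marking them as dye quenchers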
# FAM quench CP1: counter-screen for GRK2 aptamer inhibitors: fluorescent aptamer quenchers. AID 504580. shares compounds with GRK2 inh. 2,000 tested, under 10 active. Carboxyfluorescein RNA aptamer on beads, flow cytometry quenching; hits give low values. fluorescence response (% of DMSO), % at 10 µM;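 active = compounds that quench the bead-bound fluorescent RNA probe, cutting fluorescence to under half of the solvent control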;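 note: counterscreen run without GRK2 so only probe quenching by compound is measured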
# GRK2 CP2: confirmation of human GRK2 inhibitors binding RNA aptamer site | shares compounds with GRK2 inh | bead-bound GRK2, FAM-aptamer displacement, flow cytometry | inhibition of aptamer binding, % at 10 µM | 360 tested, under 10 active | AID 504782;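 active = inhibition of aptamer binding above 40%, about triple the noise seen with nonglowing compounds, on plates passing quality control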;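 note: negative values mostly come from compounds that fluoresce themselves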
# FAM quench SP: counter-screen for GRK2 binding hits: quenchers of fluorescent RNA aptamer | shares compounds with GRK2 inh | carboxyfluorescein RNA aptamer beads, flow cytometry quenching; hits give low values | fluorescence response vs DMSO, % at 10 µM | 360 tested, under 10 active;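 active = response vs DMSO under 50%, meaning signal dropped by over half, treated as fluorescence quencher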;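 note: labelled aptamer on streptavidin beads without GRK2 as a quench counter-screen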
# A number is an active result; – = inactive; · = no result shown.
SMILES,H9c2 TAG inh,Arrestin-AP2 inh,GRK2 inh,NTR1 ag,B2AR ag,Hep lipid drop,GRK2 CP1,FAM quench CP1,others
COc1ccccc1Oc1cc(-n2nc(C)cc2C)ncn1,·,–,82,–,–,–,·,·,GRK2 CP2=–;FAM quench SP=–
Cc1ccc(NC(=O)CCS(=O)(=O)c2ccc3c(c2)NC(=O)C(C)S3)cc1Cl (configuration not stated),·,–,–,–,–,–,·,·,GRK2 CP2=–;FAM quench SP=–
OCCc1ccccc1,·,·,–,–,·,·,–,–,
CCOc1ccccc1C(=O)Nc1ccc2nc(N3CCN(c4ncccn4)CC3)cc(C)c2c1,·,·,–,–,·,·,·,·,
CCCCN1C(=O)C(CC(=O)NCCc2ccccn2)CC(C(=O)N(C(C)C)C(C)C)=C1C (configuration not stated),–,·,·,·,·,·,·,·,
CCC(=O)c1c[nH]c(C(=O)N2CCOCC2)c1,–,–,100,–,–,–,·,·,GRK2 CP2=–;FAM quench SP=–
COC(=O)c1[nH]c2c(c1C)C(=O)CCC2,·,–,–,–,–,·,–,–,
C=CCn1c(NC(=O)c2ccccc2Cl)c(C#N)c2nc3ccccc3nc21,–,–,43.0,–,–,·,–,–,
CCc1c(C)nc2ncnn2c1N1CCCC(C(=O)NCc2cccs2)C1 (configuration not stated),–,–,51,–,–,–,–,–,
O=C(Cc1ccccc1)Nc1ccc2c(c1)C(=O)N(CC1CCCO1)C2=O (configuration not stated),·,–,100.0,–,–,–,–,–,
COC(=O)c1cc(Cl)nc2ccccc12,–,–,87,–,–,–,–,–,
COc1cc(C)c(S(=O)(=O)N2CCCC2)cc1C,·,–,–,–,–,–,·,·,
O=C(NN=C(Cc1ccccc1)Cc1ccccc1)c1ccccc1F,–,–,86,–,–,–,–,–,
O=[N+]([O-])c1c(Nc2ccccc2O)ccc2nonc12,–,–,–,–,–,–,·,·,
O=S(=O)(c1c(F)cccc1F)C1CCN(S(=O)(=O)c2ccc3c(c2)OCCO3)CC1,–,–,–,–,–,·,·,·,
CN1C=CC(=CC=C2C=CC(=O)C=C2)C=C1,·,–,–,–,–,–,·,·,
COc1ccc(C(O)c2nc(-c3cccc(F)c3)cs2)cc1 (configuration not stated),–,·,·,·,·,·,·,·,
Cc1ccc2nc(NC(=O)C3CCCN(S(=O)(=O)c4cccc5nonc45)C3)sc2c1 (configuration not stated),·,·,–,–,·,–,·,·,
O=C1COc2ccc(C(=O)COC(=O)/C=C/c3ccc(Br)o3)cc2N1,–,–,57,–,–,·,–,–,
Cc1cc2nc(N3C(=O)CNC3=S)sc2cc1C,–,–,75.0,–,–,–,–,–,
CCc1cccc(C)c1NC(=O)CSc1n[nH]c(N)n1,–,–,100,–,–,·,–,–,
O=[N+]([O-])c1ccccc1NCCNc1ncc(C(F)(F)F)cc1Cl,–,–,–,–,–,–,·,·,
CN(C)C(=O)CCc1ccc2c3c([nH]c2c1)[C@]1(CCc2ccccc2)[C@@H](C(=O)N2CCCCC2)C[C@H](CC(=O)NCc2ccco2)C(=O)N1CC3,–,–,–,–,–,·,·,·,
COc1ccc(CCNC(=O)CC(C)(C)CC2=NS(=O)(=O)c3ccccc3N2)cc1OC,·,–,–,–,–,–,·,·,
Cc1ccc(C(=O)N2CCC3(CC2)Oc2ccc(F)cc2C(=O)C32CC(c3ccccc3)=NO2)s1 (configuration not stated),–,–,–,–,–,·,·,·,
SMILES,H9c2 TAG inh,Arrestin-AP2 inh,GRK2 inh,NTR1 ag,B2AR ag,Hep lipid drop,GRK2 CP1,FAM quench CP1,others
O=C(Nc1ccc(Cl)cn1)C1CCN(c2ncnc3c2nc2n3CCCCC2)CC1,·,–,55,–,–,–,–,–,
C=CCn1c(SCC(=O)Nc2ncc(Cc3ccc(Br)cc3)s2)nnc1-c1ccncc1,·,–,91,–,–,·,–,–,
COCCNC(=O)c1c[nH]c2ccc(S(=O)(=O)Nc3ccccc3F)cc2c1=O,·,–,70,–,–,–,–,–,
COC(=O)c1c(C)[nH]c(C(=O)OCC(=O)c2ccc(C)s2)c1C,–,–,–,–,–,·,·,·,
CN1CCc2nc3sc(C(=O)C45CC6CC(CC(C6)C4)C5)c(N)c3cc2C1,–,–,51,–,–,·,–,–,
CN(C)c1cccc(C(=O)Nc2ccc(S(=O)(=O)Nc3nccs3)cc2)c1,·,–,–,–,–,·,·,·,
COc1cc(/C=N/Nc2ccc(C(=O)O)cc2)ccc1O,–,–,41.0,–,–,–,–,–,
NNc1ccc([N+](=O)[O-])c2[nH][nH]c(=O)c12,–,·,·,·,·,·,·,·,
Cc1ccc(OCCC(=O)NNC(=O)c2cc(C)oc2C)cc1,–,–,–,–,–,·,·,·,
Cc1cc(C(=O)CCC(=O)NCC(=O)Nc2c(C)cccc2C)c(C)s1,–,–,–,–,–,·,·,·,
Cc1cc(NC(=O)CSc2nc3c(c(-c4cccnc4)c2C#N)CCC3)no1,·,–,77,–,–,–,–,–,
COc1ccc(-c2cc(C(=O)NCc3cccc(Cl)c3)[nH]n2)c(C)c1,–,·,·,·,·,·,·,·,
CCN(CC)S(=O)(=O)c1ccc(C(=O)OC2CCCCC2CN(C)C)cc1 (configuration not stated),·,–,70.0,–,–,·,–,–,
COc1ccc(-c2nn3c(-c4ccco4)nnc3s2)cc1OC,–,–,–,–,–,·,·,·,
O=C(CCOc1ccccc1)Nc1ccc([N+](=O)[O-])cc1,·,–,–,–,–,–,·,·,
Cc1cccc(C)c1OCCCCN1CCNCC1,·,–,42,–,–,–,–,–,
O=C(O)C1C2C=CC(CC2)C1C(=O)O (configuration not stated),–,–,60,–,–,·,52,–,Aptamer quench 1=–
CCOC(=O)N1CCC(n2c(=S)[nH]c3cc(OCC)c(OCC)cc3c2=O)CC1,·,–,–,–,–,–,·,·,
NS(=O)(=O)c1ccc(NS(=O)(=O)c2ccc(NC(=O)c3ccc(-c4ccccc4)cc3)cc2)cc1,–,–,41,–,–,·,–,–,

# From PubChem
